From ChEMBL document CHEMBL4706633, “Design, Synthesis, and Biological Evaluation of a Series of Oxazolone Carboxamides as a Novel Class of Acid Ceramidase Inhibitors” (J Med Chem, 2020)
Active and inactive are the calls of the source. The calls are words filed in the database; no cut-off is given here.

What was measured:
Acid ceramidase [1] = biological target: T1, Acid ceramidase (Homo sapiens, UniProt Q13510); experiment: Inhibition of human acid ceramidase using Rbm14-12 fluorogenic substrate incubated for 1 hr by fluorescence assay; conditions: read-out: IC50
T1 sequence (Q13510 whole entry): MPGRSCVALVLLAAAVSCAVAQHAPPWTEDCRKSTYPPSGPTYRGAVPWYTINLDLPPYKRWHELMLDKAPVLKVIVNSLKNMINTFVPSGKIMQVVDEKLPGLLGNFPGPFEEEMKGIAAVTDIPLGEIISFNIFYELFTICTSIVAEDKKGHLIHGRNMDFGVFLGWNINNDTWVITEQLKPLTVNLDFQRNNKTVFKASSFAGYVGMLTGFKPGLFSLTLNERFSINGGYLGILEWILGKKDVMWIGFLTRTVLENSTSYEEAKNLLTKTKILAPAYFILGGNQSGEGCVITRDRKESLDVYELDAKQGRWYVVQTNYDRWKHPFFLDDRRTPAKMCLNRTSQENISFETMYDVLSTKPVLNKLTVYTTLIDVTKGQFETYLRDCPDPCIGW

Acid ceramidase [2] = biological target: T1, Acid ceramidase; experiment: Inhibition of human acid ceramidase
Acid ceramidase [3] = biological target: T1, Acid ceramidase; experiment: Inhibition of acid ceramidase in human HL-60 cell lysates; assay type: subcellular
Acid ceramidase [4] = biological target: T1, Acid ceramidase; experiment: Inhibition of acid ceramidase in human HaCaT cell lysates; assay type: subcellular
[5] = Stability in mouse plasma at 2 uM after 120 mins by LC/MS-MS analysis; assay type: ADME, cell-free; conditions: read-out: Stabilty
[6] = Half life in mouse plasma at 2 uM by LC/MS-MS analysis; assay type: ADME, cell-free
Procedure, shortened: (§1)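 Kinetic aqueous solubility was measured in PBS, pH 7.4. Metabolic stability was measured as t1/2 in mouse plasma and mouse liver microsomes, with microsomal data also given as % compound remaining at 1 h. Values are means of at least two independent experiments, each in two technical replicates.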

[7] = Half life in mouse liver microsomes at 4.6 uM in presence of NADPH by LC/MS-MS analysis; assay type: ADME, Microsome
Procedure, shortened: as §1

[8] = Kinetic solubility in pH 7.4 PBS buffer at 250 uM incubated for 1 hr by UPLC/MS analysis; assay type: physicochemical; conditions: read-out: Kinetic_solubility
Procedure, shortened: as §1

[9] = biological target: T2, Acid ceramidase (Homo sapiens) (UniProt Q13510); experiment: Inhibition of human acid ceramidase at 1 to 10 uM using N-lauroyl ceramide incubated for 1 hr by LC/MS analysis; conditions: dose 1-10 µM
T2 sequence (whole entry): T1 sequence (Q13510 whole entry)

[10] = biological target: T2, Acid ceramidase (Homo sapiens); experiment: Inhibition of human acid ceramidase at 5 uM using N-lauroyl ceramide incubated for 1 hr by LC/MS analysis relative to control
[11] = Stability in mouse liver microsomes at 4.6 uM in presence of NADPH after 60 mins by LC/MS-MS analysis; assay type: ADME, Microsome; conditions: read-out: Stabilty
Procedure, shortened: as §1

[12] = biological target: T2, Acid ceramidase (Homo sapiens); experiment: Inhibition of human acid ceramidase at 10 uM using N-lauroyl ceramide incubated for 1 hr by LC/MS analysis relative to control
[13] = Half life in pH 7 0.01M PBS buffer at 2 uM by LC/MS-MS analysis; assay type: physicochemical
[14] = biological target: T2, Acid ceramidase (Homo sapiens); experiment: Irreversible covalent inhibition of human acid ceramidase using N-lauroyl ceramide incubated for 1 hr by LC/MS analysis

Cc1oc(=O)n(C(=O)NCCCCc2ccccc2)c1-c1ccccc1
IC50 (Acid ceramidase [1]): 42 nM

COc1ccc(-c2cn(C(=O)NCCCCc3ccccc3)c(=O)o2)cc1
IC50 (Acid ceramidase [1]): 400 nM

CCCCCCNC(=O)n1cc(Cl)c(=O)n(C(=O)OCC(C)C)c1=O
IC50 (Acid ceramidase [2]): 12.8 nM

CCCCCCCCCCCCCC(=O)N[C@H](C)[C@@H](O)c1ccccc1
IC50 (Acid ceramidase [3]): > 500000 nM
IC50 (Acid ceramidase [4]): 500000 nM

CCCCCCNC(=O)n1cc(F)c(=O)n(C(=O)OCC(C)C)c1=O
IC50 (Acid ceramidase [2]): 7.7 nM

CC(C)CNC(=O)n1cc(-c2ccccc2)oc1=O
IC50 (Acid ceramidase [1]): 1700 nM
remaining at 2 h, 2 µM [5]: 70%
t1/2 [6]: > 120 min
t1/2 [7]: 50 min
solubility kinetic at 1 h, 250 µM [8]: < 1 µM

CN(CCCCc1ccccc1)C(=O)n1cc(-c2ccccc2)oc1=O
inhibition [9]: inactive

O=C(NCCCCc1ccccc1)n1cc(-c2ccccn2)oc1=O
IC50 (Acid ceramidase [1]): 25 nM
t1/2 [6]: 40 min
t1/2 [7]: 10 min
solubility kinetic at 1 h, 250 µM [8]: < 1 µM

O=C(NCCCCc1ccccc1)n1cc(-c2ccc(Cl)cc2)oc1=O
IC50 (Acid ceramidase [1]): 83 nM

O=C(Nc1ccccc1)n1cc(-c2ccccc2)oc1=O
inhibition [10]: 20%

O=C(NCCCCc1ccccc1)n1cc(-c2cccnc2)oc1=O
IC50 (Acid ceramidase [1]): 70 nM
t1/2 [6]: 60 min
t1/2 [7]: > 60 min
remaining at 1 h, 4.6 µM [11]: 55%
solubility kinetic at 1 h, 250 µM [8]: < 1 µM

COCCCNC(=O)n1cc(-c2ccccc2)oc1=O
inhibition [12]: 53%

O=C(NCCCCc1ccccc1)n1cc(-c2nccs2)oc1=O
IC50 (Acid ceramidase [1]): 59 nM

N=C(N)Nc1ccc(CC(=O)Oc2ccc(-c3ccccc3)cc2)cc1
IC50 (Acid ceramidase [2]): 52000 nM

CC(C)CNC(=O)n1cc(-c2ccc(F)cc2C2CCN(C)CC2)oc1=O
inhibition [12]: 38%

COc1cccc(-c2cn(C(=O)NCCCCc3ccccc3)c(=O)o2)c1
IC50 (Acid ceramidase [1]): 341 nM
remaining at 2 h, 2 µM [5]: 64%
t1/2 [6]: > 120 min
t1/2 [7]: 30 min
solubility kinetic at 1 h, 250 µM [8]: < 1 µM

O=C(OCCCCc1ccccc1)n1cc(-c2ccccc2)oc1=O
inhibition [9]: inactive

CCCCCCCCCCCCCCC[C@@H](O)[C@H](CO)NC(=O)CBr
IC50 (Acid ceramidase [2]): 52 nM

O=C(NCCCCc1ccccc1)n1cc(-c2cscn2)oc1=O
IC50 (Acid ceramidase [1]): 44 nM

O=C(NCCCCc1ccccc1)n1cc(-c2cnccn2)oc1=O
IC50 (Acid ceramidase [1]): 32 nM
t1/2 [6]: 40 min
t1/2 [7]: 60 min
solubility kinetic at 1 h, 250 µM [8]: < 1 µM

Cc1c(-c2ccccc2)oc(=O)n1C(=O)NCCCCc1ccccc1
IC50 (Acid ceramidase [1]): 69 nM

CCCCCNC(=O)n1cc(-c2ccccc2)oc1=O
IC50 (Acid ceramidase [1]): 39 nM
remaining at 2 h, 2 µM [5]: 60%
t1/2 [6]: > 120 min
t1/2 [7]: < 5 min
solubility kinetic at 1 h, 250 µM [8]: < 1 µM

CCCCCNC(=O)n1cc(-c2ccc(F)c(C3CCN(C)CC3)c2)oc1=O
IC50 (Acid ceramidase [1]): 1920 nM

O=C(NCCCCc1ccccc1)n1cc(-c2ccccc2)oc1=O
IC50 (Acid ceramidase [1]): 90 nM
half-life at 2 µM [13]: > 720 min
t1/2 [6]: < 5 min
t1/2 [7]: 40 min
inhibition [14]: Dose-dependent effect
solubility kinetic at 1 h, 250 µM [8]: < 1 µM
